The values below come from ChEMBL document CHEMBL1821656, “Design, synthesis, and evaluation of inhibitors of Norwalk virus 3C protease” (Bioorg Med Chem Lett, 2011).

A value given as a limit tells only on which side of the number the result lay.

A short description of data set [1]: Cytotoxicity against human HG23 cells after 48 hrs. The note with it: read-out: TD50. The data set is classed as cell-based. In a few lines: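 HG23 cells carrying the Norwalk replicon were used 1 day after plating at 80-90% confluence. They were exposed for 48 hr to compound at 0 (DMSO mock) to 320 μM. Viability was measured with a commercial cytotoxicity kit, and the median toxic dose (TD50) was calculated.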

Data set [2] is described as follows: Cytotoxicity against mouse […] cells after 12 to 24 hrs relative to ribavirin. In kind it is cell-based. The note with it: read-out: TD50 (the source's name).
Data set [3] can be described thus: (§1) Inhibition of recombinant Norwalk virus 3C protease using Edans-EPDFHLQGPEDLAK-Dabcyl as substrate preincubated for 30 mins measured for 30 mins by spectrofluorometry. In a few lines:
(§2)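 Enzyme (final 2.5 μM) was held at 30 °C in pH 8.0 sodium phosphate (50 mM) containing 120 mM NaCl and 6 mM DTT. The fluorescence increase was monitored 30 min at 360/460 nm excitation/emission.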

The subject of data set [4] is Norwalk virus. The description is as §1. In outline: as §2
Data set [5] has as its system Norwalk virus. Nature of the data set: Inhibition of recombinant Norwalk virus 3C protease using Edans-EPDFHLQGPEDLAK-Dabcyl as substrate at [compound]/[substrate] ratio of 25 preincubated for 30 mins measured for 30 mins by spectrofluorometry. Set-up: concentration or dose not given beside the values.
Data set [6] relates to Norwalk virus. Nature of the data set: Antiviral activity against Norwalk virus in NV replicon-harboring HG23 cells assessed as inhibition of viral replication after 24 hrs by analyzing NV genome level using qRT-PCR. The note with it: HG23, 24 h, read-out: ED50 (the source's name). In kind it is functional. In a few lines: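 HG23 cells (stably harbouring NV replicon), 1 day old and 80–90% confluent, treated with compound at 0 (DMSO mock) to 320 μM. NV genome levels quantified by qRT-PCR after 24 h of treatment.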
(Replicon systems follow genome replication, usually without infectious particles.)

Usually IC50 stands for the concentration needed to halve the response being measured. A word on the inhibition: it is the drop in the measured response relative to a control, in per cent. For `CC(C)C[C@H](NC(=O)OCc1ccccc1)C(=O)N[C@H](C=O)CC1CCNC1=O` (stereo partly specified), the CC50 at 48 h in data set [1] is over 320 µM. Besides, the CC50 in data set [2] is over 320 µM. Besides, the IC50 in data set [3] came to 1.82 µM. Also, the inhibition entry in the data set on Norwalk virus [4] is “Dose-dependent effect”.
As for `CCCC[C@H](NC(=O)CNC(=O)OCc1ccccc1)C(=O)N[C@H](CO)CC1CCNC1=O` (stereo partly specified), the inhibition in the data set with Norwalk virus [5] is under 25%.
In the case of `CC(C)C[C@H](NC(=O)CNC(=O)OCc1ccccc1)C(=O)N[C@H](C=O)CC1CCNC1=O` (stereo partly specified), the CC50 at 48 h in data set [1] is over 320 µM. In addition, the CC50 in data set [2] is over 320 µM. Also, in the data set on Norwalk virus [6], the EC50 is 7.8 µM. For the same compound, the IC50 in data set [3] turned out to be 1.45 µM.
Take `CC[C@@H](C)[C@H](NC(=O)CNC(=O)OCc1ccccc1)C(=O)N[C@H](C=O)CC1CCNC1=O` (stereo partly specified): the IC50 in data set [3] is 7.5 µM.
As for `CC(C)C[C@H](NC(=O)OCc1ccccc1)C(=O)N[C@H](CO)CC1CCNC1=O` (stereo partly specified), in the data set on Norwalk virus [5], the inhibition was under 25%.
On to `CC(C)C[C@H](NC(=O)CNC(=O)OCc1ccccc1)C(=O)N[C@H](CO)CC1CCNC1=O` (stereo partly specified), for which the inhibition in the data set on Norwalk virus [5] is under 25%.
In the case of `CC(C)C[C@H](NC(=O)OCc1ccccc1)C(=O)N[C@@H](CC1CCNC1=O)C(=O)C(=O)NC(C)C` (stereo partly specified), the inhibition in the data set on Norwalk virus [5] was under 25%.
With `O=C[C@H](CC1CCNC1=O)NC(=O)[C@H](Cc1ccccc1)NC(=O)N1CCOCC1` (stereo partly specified), the inhibition in the data set on Norwalk virus [5] is under 25%.
As for `CC(C)C[C@H](NC(=O)N1CCOCC1)C(=O)N[C@H](C=O)CC1CCNC1=O` (stereo partly specified), in data set [3], the IC50 is 7.2 µM.
Turning to `CCCC[C@H](NC(=O)CNC(=O)OCc1ccccc1)C(=O)N[C@H](C=O)CC1CCNC1=O` (stereo partly specified), the IC50 in data set [3] turned out to be 0.87 µM.
